# Assay results from different studies.
# Target: Calcium/calmodulin-dependent protein kinase type II subunit alpha (CAMK2A, Homo sapiens, UniProt Q9UQM7)
SMILES,observed,mode,method,concentration,quantity,result
Cc1nn(C)cc1-c1nc2c(N3CCN(Cc4ccc(Cl)cc4)CC3)c(Cl)cnc2[nH]1,binding,,competition with immobilised ligand,1 µM,remaining binding,95%
Cc1ncc(C)n2nc(/C=C/c3nc(N4CCCC4)cc(N4CCOCC4)n3)nc12,enzyme activity,inhibitor,,10 µM,inhibition,6%
Cn1cc(-c2cc(F)cc(N3CCn4c(cc5c4CCCC5)C3=O)c2CO)cc(Nc2ccc(N3CCN(C4COC4)CC3)cn2)c1=O,enzyme activity,inhibitor,,0.1 µM,inhibition,12%
O=C(Nc1cccnn1)N1CCN([C@@H]2CCOc3cc(C(F)(F)F)ccc32)CC1,cell-free assay,,,20 µM,inhibition,3%
N#CC1(c2ccccn2)CCN(Cc2cc(C(=O)O)c(=O)n3ccccc23)CC1,cell-free assay,,competition with immobilised ligand,1 µM,remaining binding,83%
COc1ncccc1-c1cnn2ccc(N3CCN(C(=O)OC(C)C)CC3)nc12,binding,,competition with immobilised ligand,1 µM,remaining binding,70%
O=c1[nH]c2ccccc2n1C1CCN(Cc2ccc(-c3[nH]c4cc5ncnc5cc4nc3-c3ccccc3)cc2)CC1,cell-free assay,,,0.5 µM,remaining signal,109%
Cn1cc(-c2cccc(N3CCc4c(sc5c4CC(C)(C)C5)C3=O)c2CO)cc(Nc2ccncn2)c1=O,enzyme activity,inhibitor,,1 µM,inhibition,-7%
Cn1cncc1[C@](O)(COc1ccc(C#N)cc1-c1ccc(OC(F)(F)F)cc1)c1ccc(C#N)cc1,cell-free assay,,competition with immobilised ligand,1 µM,remaining binding,95%
Nc1ncc(-c2nc(N3CCOCC3)nc(N3CCOCC3)n2)c(C(F)F)n1,binding,,competition with immobilised ligand,10 µM,remaining binding,64%
